Laboratory results published in ChEMBL document CHEMBL1124811, “Cyclic hexapeptide oxytocin antagonists. Potency-, selectivity-, and solubility-enhancing modifications” (J Med Chem, 1990).
≈ marks a conversion by molar mass, not a printed value. Non-standard residues stand in square brackets, D forms with d. Residues, ends and D or L forms follow the SMILES beside them. Piz(1,6-dehydro) = O=C(O)[C@@H]1CCC=NN1; dPiz(1,6-dehydro) = O=C(O)[C@H]1CCC=NN1; dNMeF = CN[C@H](Cc1ccccc1)C(=O)O; Pip = O=C(O)[C@@H]1CCCCN1; dPip = O=C(O)[C@H]1CCCCN1; Orn = NCCC[C@H](N)C(=O)O

Legend:
Oxytocin receptor = biological target: T1, Oxytocin receptor (Rattus norvegicus, UniProt P70536); experiment: Inhibition of [3H]- oxytocin binding to rat uterine Oxytocin receptor
T1 sequence (P70536 whole entry): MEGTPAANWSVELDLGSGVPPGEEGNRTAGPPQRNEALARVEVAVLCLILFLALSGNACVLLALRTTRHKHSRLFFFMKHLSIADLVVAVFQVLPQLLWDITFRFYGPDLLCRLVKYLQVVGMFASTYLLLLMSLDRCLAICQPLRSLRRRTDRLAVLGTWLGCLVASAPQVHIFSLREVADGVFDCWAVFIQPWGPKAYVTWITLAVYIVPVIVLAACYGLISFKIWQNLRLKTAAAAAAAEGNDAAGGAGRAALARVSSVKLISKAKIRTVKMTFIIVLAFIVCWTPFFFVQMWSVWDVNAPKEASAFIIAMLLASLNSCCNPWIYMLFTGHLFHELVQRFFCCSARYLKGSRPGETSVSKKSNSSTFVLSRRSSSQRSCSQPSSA
Summary of the method: (§1)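 Radioligand competition binding. Ki derived from IC50 values from competition curves; reported as group means ± SEM of three or more replicate determinations unless noted otherwise.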

Vasopressin V2 receptor = Vasopressin V2 receptor (Rattus norvegicus, UniProt Q00788); experiment: Inhibition of [3H]arginine vasopressin binding to rat kidney medulla Vasopressin V2 receptor; summary of the method: as §1
Vasopressin V2 receptor, sequence (Q00788 whole entry): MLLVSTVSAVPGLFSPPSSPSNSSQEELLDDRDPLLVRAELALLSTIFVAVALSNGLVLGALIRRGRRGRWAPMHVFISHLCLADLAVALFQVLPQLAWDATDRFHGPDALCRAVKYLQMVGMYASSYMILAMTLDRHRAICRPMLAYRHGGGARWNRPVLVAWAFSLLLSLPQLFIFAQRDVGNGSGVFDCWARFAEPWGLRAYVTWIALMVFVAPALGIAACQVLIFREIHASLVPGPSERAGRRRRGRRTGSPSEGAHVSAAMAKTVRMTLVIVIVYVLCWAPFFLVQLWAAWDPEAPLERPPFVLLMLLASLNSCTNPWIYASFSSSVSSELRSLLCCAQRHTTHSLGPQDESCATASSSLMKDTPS

Vasopressin V1 receptor = Vasopressin V1 receptor (Rattus norvegicus, UniProt P48974+P30560); experiment: Inhibition of [3H]arginine vasopressin binding to rat liver Vasopressin V1 receptor; summary of the method: as §1
[1] = Solubility at 25 degree C and pH of 7.4; type: physicochemical; details: pH 7.4; read-out: S
[2] = biological target: T2, Oxytocin receptor (Rattus norvegicus) (UniProt P70536); experiment: Inhibition of binding of [3H]- oxytocin to rat uterine Oxytocin receptor; details: concentration not given here; summary of the method: as §1
T2 sequence (whole entry): T1 sequence (P70536 whole entry)

[3] = biological target: Vasopressin V1 receptor (Rattus norvegicus) (UniProt P48974+P30560); experiment: Inhibition of binding of [3H]-arginine vasopressin to rat liver Vasopressin V1 receptor at a concentration of 10000 nM
Vasopressin V1 receptor (Rattus norvegicus), sequence (P30560 whole entry, looked up): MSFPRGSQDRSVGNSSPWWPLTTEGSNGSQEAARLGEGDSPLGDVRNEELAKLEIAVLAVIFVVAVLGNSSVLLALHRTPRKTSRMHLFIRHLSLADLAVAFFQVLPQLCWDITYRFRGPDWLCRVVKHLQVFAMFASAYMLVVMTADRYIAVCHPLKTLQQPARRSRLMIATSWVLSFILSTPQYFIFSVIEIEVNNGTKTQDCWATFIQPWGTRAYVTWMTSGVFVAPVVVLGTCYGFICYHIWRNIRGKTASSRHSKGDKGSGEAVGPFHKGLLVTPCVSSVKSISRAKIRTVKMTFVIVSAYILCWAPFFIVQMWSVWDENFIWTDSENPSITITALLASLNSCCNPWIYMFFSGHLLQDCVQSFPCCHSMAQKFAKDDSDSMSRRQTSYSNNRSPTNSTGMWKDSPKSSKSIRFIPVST
Vasopressin V1 receptor (Rattus norvegicus), sequence (P48974 whole entry, looked up): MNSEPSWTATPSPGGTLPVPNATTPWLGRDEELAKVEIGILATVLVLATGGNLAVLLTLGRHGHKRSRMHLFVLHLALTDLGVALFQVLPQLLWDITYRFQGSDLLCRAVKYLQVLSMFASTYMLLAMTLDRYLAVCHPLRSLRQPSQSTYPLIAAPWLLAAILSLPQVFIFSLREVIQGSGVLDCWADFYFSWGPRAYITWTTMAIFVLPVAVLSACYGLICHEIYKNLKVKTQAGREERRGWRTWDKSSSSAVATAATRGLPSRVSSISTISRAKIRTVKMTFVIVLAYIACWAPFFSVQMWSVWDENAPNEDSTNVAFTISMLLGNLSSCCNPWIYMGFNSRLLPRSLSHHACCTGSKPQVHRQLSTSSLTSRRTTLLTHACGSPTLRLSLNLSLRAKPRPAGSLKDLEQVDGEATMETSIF

[4] = biological target: Vasopressin V2 receptor (Rattus norvegicus) (UniProt Q00788); experiment: Inhibition of binding of [3H]-arginine vasopressin to rat kidney medulla Vasopressin V2 receptor at a concentration of 10000 nM
Vasopressin V2 receptor (Rattus norvegicus), sequence (Q00788 whole entry): as the sequence (Q00788 whole entry) above

[5] = Solubility at 25 degree C and pH of 10.8; type: physicochemical; details: pH 10.8; read-out: S
[6] = Solubility at 25 degree C and pH of 5.0; type: physicochemical; details: pH 5; read-out: S
[7] = Solubility at 25 degree C and pH of 7.0; type: physicochemical; details: pH 7; read-out: S

`CC[C@H](C)[C@@H]1NC(=O)[C@@H](Cc2ccc3ccccc3c2)NC(=O)[C@@H]2CCCN2C(=O)[C@@H](Cc2c[nH]cn2)NC(=O)[C@@H]2CCCCN2C(=O)[C@H]2CCCCN2C1=O` showed a Ki (Oxytocin receptor) of 0.0016 µM, a Ki (Vasopressin V2 receptor) of 0.32 µM and a Ki (Vasopressin V1 receptor) of 0.76 µM.
`CC[C@H](C)[C@@H]1NC(=O)[C@@H](Cc2ccccc2)NC(=O)[C@@H]2CCCN2C(=O)[C@@H](Cc2ccccc2)N(C)C(=O)[C@@H]2CCCCN2C(=O)[C@H]2CCCCN2C1=O` showed a solubility [1] of 0.002 mg/mL (≈ 2.7 µM), a Ki (Oxytocin receptor) of 0.083 µM and a Ki (Vasopressin V2 receptor) of 1.6 µM. It also gave a Ki (Vasopressin V1 receptor) of 0.89 µM.
In the case of `CC[C@H](C)[C@@H]1NC(=O)[C@@H](Cc2ccccc2)NC(=O)[C@@H]2CCCN2C(=O)[C@@H](C)N(C)C(=O)[C@@H]2CCCCN2C(=O)[C@H]2CCCCN2C1=O`, the Ki (Oxytocin receptor) is reported as 0.49 µM, the Ki (Vasopressin V2 receptor) is reported as over 10 µM and the Ki (Vasopressin V1 receptor) is reported as over 10 µM.
`C[C@@H]1NC(=O)[C@@H](Cc2ccccc2)NC(=O)[C@@H]2CCCN2C(=O)[C@@H](Cc2ccccc2)N(C)C(=O)[C@@H]2CCCCN2C(=O)[C@H]2CCCCN2C1=O` (cyclo(A[dPip][Pip][dNMeF]P[dF])) showed a Ki (Oxytocin receptor) of 12 µM, a Ki (Vasopressin V2 receptor) of over 30 µM and a Ki (Vasopressin V1 receptor) of over 30 µM.
With `CC[C@H](C)[C@@H]1NC(=O)[C@@H](Cc2c[nH]c3ccccc23)NC(=O)[C@@H]2CCCN2C(=O)[C@@H](Cc2ccccc2)N(C)C(=O)[C@H](CCCN)NC(=O)[C@H]2CCCCN2C1=O` (cyclo(I[dPip][Orn][dNMeF]P[dW])) the Ki (Oxytocin receptor) was 0.049 µM, the Ki (Vasopressin V2 receptor) was 0.5 µM and the Ki (Vasopressin V1 receptor) was 1 µM.
`CC[C@H](C)[C@@H]1NC(=O)[C@@H](C)NC(=O)[C@@H]2CCCN2C(=O)[C@@H](Cc2ccccc2)NC(=O)[C@@H]2CCCCN2C(=O)[C@H]2CCCCN2C1=O` (cyclo(I[dPip][Pip][dF]P[dA])) showed an inhibition [2] of 0%, an inhibition [3] of 0% and an inhibition [4] of 4%.
In the case of `CC[C@H](C)[C@@H]1NC(=O)[C@@H](Cc2ccccc2)NC(=O)[C@@H]2CCCN2C(=O)[C@@H](Cc2ccccc2)NC(=O)[C@@H]2CCCCN2C(=O)[C@H]2CCCCN2C1=O` (cyclo(I[dPip][Pip][dF]P[dF])), the Ki (Oxytocin receptor) is reported as 0.14 µM, the Ki (Vasopressin V2 receptor) is reported as 4.5 µM and the Ki (Vasopressin V1 receptor) is reported as 1.6 µM.
In the case of `CC[C@H](C)[C@@H]1NC(=O)[C@@H](Cc2c[nH]c3ccccc23)NC(=O)[C@@H]2CCCN2C(=O)[C@@H](Cc2c[nH]cn2)NC(=O)[C@@H]2CCCCN2C(=O)[C@H]2CCCCN2C1=O` (cyclo(I[dPip][Pip][dH]P[dW])), the solubility [5] is reported as 0.11 mg/mL (≈ 146 µM), the solubility [6] is reported as 2 mg/mL (≈ 2650 µM) and the Ki (Vasopressin V2 receptor) is reported as 1.8 µM. It also gave a Ki (Vasopressin V1 receptor) of 2.2 µM.
Molecule `CC[C@H](C)[C@@H]1NC(=O)[C@@H](Cc2c[nH]c3ccccc23)NC(=O)[C@@H]2CCCN2C(=O)[C@@H](Cc2ccccc2)N(C)C(=O)[C@@H]2CCCCN2C(=O)[C@H]2CCCCN2C1=O` (cyclo(I[dPip][Pip][dNMeF]P[dW])) has a Ki (Oxytocin receptor) of 0.0081 µM, a Ki (Vasopressin V2 receptor) of 0.26 µM and a Ki (Vasopressin V1 receptor) of 3.5 µM.
`CCOc1ccc(C[C@H]2NC(=O)[C@@H]3CCCN3C(=O)[C@@H](Cc3ccccc3)N(C)C(=O)[C@@H]3CCCCN3C(=O)[C@H]3CCCCN3C(=O)[C@H]([C@@H](C)CC)NC2=O)cc1` (cyclo(I[dPip][Pip][dNMeF]P[dY](Et))) gave a Ki (Oxytocin receptor) of 0.049 µM, a Ki (Vasopressin V2 receptor) of 0.25 µM and a Ki (Vasopressin V1 receptor) of 20 µM.
With `CC[C@H](C)[C@@H]1NC(=O)[C@@H](Cc2ccccc2)NC(=O)[C@@H]2CCCN2C(=O)[C@@H](Cc2ccccc2)N(C)C(=O)[C@@H]2CCC=NN2C(=O)[C@H]2CCC=NN2C1=O` (cyclo(I[dPiz(1,6-dehydro)][Piz(1,6-dehydro)][dNMeF]P[dF])) the solubility [7] was 0.068 mg/mL (≈ 92 µM) and the Ki (Oxytocin receptor) was 0.0073 µM.
In the case of `CC[C@H](C)[C@@H]1NC(=O)[C@@H](Cc2ccccc2)NC(=O)[C@@H]2CCCN2C(=O)[C@@H](Cc2ccccc2)N(C)C(=O)[C@@H]2CCCN2C(=O)[C@H]2CCCN2C1=O` (cyclo([dNMeF]P[dF]I[dP]P)), the Ki (Oxytocin receptor) is reported as 1.4 µM, the Ki (Vasopressin V2 receptor) is reported as 33 µM and the Ki (Vasopressin V1 receptor) is reported as 9.3 µM.
